{"data": "Published values of several laboratories", "effect on": "cell growth or viability", "note": "Lines come from different studies, so protocols differ."}
{"SMILES": "O=c1ccc2ccc(O)c(CO)c2o1", "cell line": "HEK293", "test": "MTT", "conditions": "36 h", "IC50": "> 20 µM"}
{"SMILES": "Cc1[nH]cc(Br)c(=O)c1-c1ccc(Oc2ccc(OC(F)(F)F)cc2)cc1", "cell line": "HEK293", "IC50": "> 10 µM"}
{"SMILES": "C=CC(=O)Nc1cccc(Nc2nc(Nc3ccc(OCCOC)cc3)ncc2F)c1", "cell line": "CNE2Z", "IC50": "6.33 µM"}
{"SMILES": "Cc1ncn2c(=O)n(C)nnc12", "cell line": "T98G", "test": "resazurin", "conditions": "7 days", "IC50": "6 µM"}
{"SMILES": "Cc1[nH]c(C)c(-c2ccc(-c3cccc(C(F)(F)F)c3)nc2)c(=O)c1Br", "cell line": "HEK293", "IC50": "> 10 µM"}
{"SMILES": "Cn1nnc2c(C(N)=O)ncn2c1=O", "cell line": "T98G", "test": "resazurin", "conditions": "7 days", "IC50": "660 µM"}
{"SMILES": "Cc1[nH]c(C)c(-c2ccc(OCc3cc(C(F)(F)F)cc(C(F)(F)F)c3)nc2)c(=O)c1Br", "cell line": "HEK293", "IC50": "> 10 µM"}
{"SMILES": "COc1ccc(F)cc1C(=O)NCc1ccc(-c2nn([C@@H](C)C(F)(F)F)c(N)c2C(N)=O)cc1", "cell line": "Rec1", "test": "ATP luminescence", "conditions": "72 h", "IC50": "0.0031 µM"}
{"SMILES": "CNC(=O)c1ncn2c(NCc3c(F)ccc4c3CCO4)ncc(-c3ccccc3)c12", "cell line": "KARPAS-422", "conditions": "7 days", "IC50": "0.052 µM"}
{"SMILES": "COc1ccc2oc(=O)cc(CSC(C)=O)c2c1", "cell line": "HEK293", "test": "MTT", "conditions": "36 h", "IC50": "> 20 µM"}
{"SMILES": "C=CCC[C@@H]1NC(=O)[C@H]2CCCN2C(=O)[C@H](Cc2ccccc2)NC(=O)C(C)(C)NC1=O", "cell line": "HEK293", "test": "XTT", "IC50": "> 100 µM"}
{"SMILES": "Cc1c(NC(=O)c2ccc(C(C)(C)C)cc2)cccc1-c1cn(C)c(=O)c(Nc2ccc(C(=O)N3CCOCC3)cc2)n1", "cell line": "CNE2Z", "IC50": "> 10 µM"}
{"SMILES": "Cn1nnc2c(-c3ccccc3)ncn2c1=O", "cell line": "T98G", "test": "resazurin", "conditions": "7 days", "IC50": "14 µM"}
{"SMILES": "C=C(Cl)C(=O)Nc1cc(Nc2nc(N3CCOCC3)c3sccc3n2)c(OC)cc1N(C)CCN(C)C", "cell line": "NCI-H1975", "test": "MTT", "IC50": "0.12 µM"}
{"SMILES": "c1cc(CN2CCN(c3ccncc3)CC2)cc(-c2ccc(-c3nc4ccccc4[nH]3)cc2)c1", "cell line": "HEK293", "IC50": "> 10 µM"}
{"SMILES": "CCC(=O)Nc1cc(Nc2nc(N3CCc4sccc4C3)c3cccnc3n2)c(OC)cc1N1CCC(N(C)C)CC1", "cell line": "NCI-H1975", "test": "MTT", "IC50": "0.81 µM"}
{"SMILES": "Cc1[nH]c(C)c(-c2ccc(-c3ccccc3C(F)(F)F)nc2)c(=O)c1Br", "cell line": "HEK293", "IC50": "> 10 µM"}
{"SMILES": "CC(=O)O[C@H](C)C(=O)CCCCCCC(=O)Nc1ccccc1", "cell line": "HEK293", "test": "XTT", "IC50": "36.3 µM"}
{"SMILES": "COc1ccc2oc(=O)cc(CCl)c2c1", "cell line": "HEK293", "test": "MTT", "conditions": "36 h", "IC50": "> 20 µM"}
{"SMILES": "O=C1NC(=NCc2cccs2)S/C1=C\\c1ccc2ncccc2c1", "cell line": "SK-MEL-28", "IC50": "> 10 µM"}
{"SMILES": "C=CC(=O)N1CCC[C@@H](n2nc(-c3ccc(Oc4ccccc4)cc3)c3c(N)ncnc32)C1", "cell line": "TMD8", "test": "CCK-8", "conditions": "72 h", "IC50": "0.01 µM"}
{"SMILES": "C/C=C/COc1ccc(-c2c(C)[nH]c(C)c(Cl)c2=O)cc1", "cell line": "HEK293", "IC50": "> 10 µM"}
{"SMILES": "COc1cc(N(C)CCN(C)C)c(NC(=O)/C=C/C(C)C)cc1Nc1nc(Nc2cnn(C)c2)c2sccc2n1", "cell line": "NCI-H1975", "test": "MTT", "IC50": "0.297 µM"}
{"SMILES": "CC(=O)SCc1cc(=O)oc2cc(O)ccc12", "cell line": "HEK293", "test": "MTT", "conditions": "36 h", "IC50": "> 20 µM"}
{"SMILES": "C=CC(=O)Nc1cc(Nc2nc(N3CCc4sccc4C3)c3cccnc3n2)c(OC)cc1N1CCN(CCO)CC1", "cell line": "NCI-H1975", "test": "MTT", "IC50": "0.906 µM"}
{"SMILES": "CCOC(=O)c1c(-c2ccccc2)nc2c(sc3ccccc32)c1O", "cell line": "HEK293", "IC50": "> 10 µM"}
{"SMILES": "CCN(CC)C(=O)c1ncn2c(=O)n(C)nnc12", "cell line": "T98G", "test": "resazurin", "conditions": "7 days", "IC50": "160 µM"}
{"SMILES": "C=C(Cl)C(=O)Nc1cc(Nc2nc(N3CCc4sccc4C3)c3sccc3n2)c(OC)cc1N(C)CCN(C)C", "cell line": "NCI-H1975", "test": "MTT", "IC50": "0.087 µM"}
{"SMILES": "CC[C@@H](C)[C@H](N)C(=O)N1Cc2ccccc2C1", "cell line": "SET-2", "test": "ATP luminescence", "conditions": "48 h", "IC50": "0.124 µM"}
{"SMILES": "CC(=O)Oc1ccc2c(CSC(C)=O)cc(=O)oc2c1", "cell line": "HEK293", "test": "MTT", "conditions": "36 h", "IC50": "> 20 µM"}
{"SMILES": "C=C(Cl)C(=O)Nc1cc(Nc2nc(N3CCSCC3)c3sccc3n2)c(OC)cc1N(C)CCN(C)C", "cell line": "NCI-H1975", "test": "MTT", "IC50": "0.165 µM"}
{"SMILES": "CC(C)C[C@H](NC(=O)[C@H](Cc1ccccc1)NC(=O)c1cnccn1)B(O)O", "cell line": "MKN-1", "test": "ATP luminescence", "IC50": "0.0053 µM"}
{"SMILES": "COc1cccc(Oc2ccccc2NC(=O)CNC(=O)c2c(C)cc(C)cc2C)c1", "cell line": "A673", "IC50": "5.5 µM"}
{"SMILES": "C=CC(=O)Nc1cc(Nc2nc(N3CCOCC3)c3sccc3n2)c(OC)cc1N(C)CCN(C)C", "cell line": "NCI-H1975", "test": "MTT", "IC50": "37.5 µM"}
{"SMILES": "CCCCCCCc1[nH]c2ccccc2c(=O)c1C", "cell line": "HEK293", "IC50": "> 10 µM"}
{"SMILES": "C=CC(=O)Nc1cc(Nc2nc(N3CCc4sccc4C3)c3cccnc3n2)c(OC)cc1N1CCC(N(C)C)CC1", "cell line": "NCI-H1975", "test": "MTT", "IC50": "0.15 µM"}
{"SMILES": "N[C@@H](CC(=O)N1CCN(C(c2ccc(F)cc2)c2ccc(F)cc2)CC1)C(=O)N1Cc2ccccc2C1", "cell line": "SET-2", "test": "ATP luminescence", "conditions": "48 h", "IC50": "0.368 µM"}
